Source: ChEMBL document CHEMBL5647699, “Discovery of a chemical probe for PRDM9” (Nat Commun, 2019)
Calls of active or inactive are those of the source. The rule behind the calls is not given here.

How the values were obtained:
[1] = target: DNA (cytosine-5)-methyltransferase 1 (Homo sapiens) (UniProt P26358); assay: Inhibition of DNMT1 (unknown origin) at 1 to 10 uM; details: dose 1-10 µM
[2] = target: Histone-lysine N-methyltransferase ASH1L (Homo sapiens) (UniProt Q9NR48); assay: Inhibition of ASH1L (unknown origin) at 1 to 10 uM; details: dose 1-10 µM
HCC1806 = assay: Cytotoxicity against human HCC1806 cells at upto 30 uM measured for 3 to 6 days by celltiter glo assay; format: functional, cell-based; details: time 3-6 day
[3] = target: Protein arginine N-methyltransferase 8 (Homo sapiens) (UniProt Q9NR22); assay: Inhibition of PRMT8 (unknown origin) at 1 to 10 uM; details: dose 1-10 µM
[4] = target: Histone-lysine N-methyltransferase SETD7 (Homo sapiens) (UniProt Q8WTS6); assay: Inhibition of SETD7 (unknown origin) at 1 to 10 uM; details: dose 1-10 µM
Homo sapiens = organism: Homo sapiens; assay: Inhibition of PRC2 (unknown origin) at 1 to 10 uM; details: dose 1-10 µM
[5] = target: Protein arginine N-methyltransferase 9 (Homo sapiens) (UniProt Q6P2P2); assay: Inhibition of PRMT9 (unknown origin) at 1 to 10 uM; details: dose 1-10 µM
[6] = target: Histone-lysine N-methyltransferase NSD3 (Homo sapiens) (UniProt Q9BZ95); assay: Inhibition of NSD3 (unknown origin) at 1 to 10 uM; details: dose 1-10 µM
[7] = target: Histone-lysine N-methyltransferase NSD2 (Homo sapiens) (UniProt O96028); assay: Inhibition of NSD2 (unknown origin) at 1 to 10 uM; details: dose 1-10 µM
[8] = target: Histone-arginine methyltransferase CARM1 (Homo sapiens) (UniProt Q86X55); assay: Inhibition of PRMT4 (unknown origin) at 1 to 10 uM; details: dose 1-10 µM
[9] = target: Histone-lysine N-methyltransferase SMYD3 (Homo sapiens) (UniProt Q9H7B4); assay: Inhibition of SMYD3 (unknown origin) at 1 to 10 uM; details: dose 1-10 µM
[10] = target: Histone-lysine N-methyltransferase PRDM9 (Homo sapiens) (UniProt Q9NQV7); assay: Inhibition of FLAG tagged PRDM9 transfected in HEK293T cells assessed as inhibition of trimethylation H3K4 at 10 uM measured after 20 hrs by Western blot analysis; format: cell-based
[11] = target: Protein arginine N-methyltransferase 1 (Homo sapiens) (UniProt Q99873); assay: Inhibition of PRMT1 (unknown origin) at 1 to 10 uM; details: dose 1-10 µM
MDA-MB-436 = assay: Cytotoxicity against human MDA-MB-436 cells at upto 30 uM measured for 3 to 6 days by celltiter glo assay; format: functional, cell-based; details: time 3-6 day
[12] = target: Protein arginine N-methyltransferase 7 (Homo sapiens) (UniProt Q9NVM4); assay: Inhibition of PRMT7 (unknown origin) at 1 to 10 uM; details: dose 1-10 µM
SK-MM-2 = assay: Cytotoxicity against human SK-MM-2 cells at upto 30 uM measured for 3 to 6 days by celltiter glo assay; format: functional, cell-based; details: time 3-6 day
[13] = target: N-lysine methyltransferase KMT5A (Homo sapiens) (UniProt Q9NQR1); assay: Inhibition of SETD8 (unknown origin) at 1 to 10 uM; details: dose 1-10 µM
HEK-293T [14] = assay: Cytotoxicity against HEK293T cells at 10 uM measured after 4 days by IncuCyte zoom live-cell imaging analysis; format: toxicity, cell-based; details: human, 96 h, time 4 day
HEK-293T [15] = assay: Cytotoxicity against HEK293T cells at 10 uM measured after 24 hrs by IncuCyte zoom live-cell imaging analysis; format: toxicity, cell-based; details: human
Procedure, shortened: (§1)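 HEK293T cells seeded, treated next day with compound for 1 day; cell number counted by live-cell imaging after Vybrant DyeCycle Green staining; mean ± sd, n = 3.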

[16] = target: DNMT3A2/3L complex (Homo sapiens) (UniProt Q9Y6K1+Q9UJW3); assay: Inhibition of DNMT3A/DNMT3L (unknown origin) at 1 to 10 uM; format: protein-complex assay; details: dose 1-10 µM
[17] = target: N-lysine methyltransferase SMYD2 (Homo sapiens) (UniProt Q9NRG4); assay: Inhibition of SMYD2 (unknown origin) at 1 to 10 uM; details: dose 1-10 µM
[18] = target: Histone-lysine N-methyltransferase EHMT2 (Homo sapiens) (UniProt Q96KQ7); assay: Inhibition of G9a (unknown origin) at 1 to 10 uM; details: dose 1-10 µM
CAL-85-1 = assay: Cytotoxicity against human CAL-85-1 cells at upto 30 uM measured for 3 to 6 days by celltiter glo assay; format: functional, cell-based; details: time 3-6 day
Spermatocyte [19] = assay: Induction of meiotic defect in wild type mouse spermatocyte assessed as non homologous synapsis by SYCP1/SYCP3 staining based immunofluorescence assay; format: functional, cell-based
RPMI-8226 = assay: Cytotoxicity against human RPMI-8226 cells at upto 30 uM measured for 3 to 6 days by celltiter glo assay; format: functional, cell-based; details: time 3-6 day
[20] = target: Protein arginine N-methyltransferase 5 (Homo sapiens) (UniProt O14744); assay: Inhibition of PRMT5 (unknown origin) at 1 to 10 uM; details: dose 1-10 µM
[21] = target: Histone-lysine N-methyltransferase EHMT1 (Homo sapiens) (UniProt Q9H9B1); assay: Inhibition of EHMT1 (unknown origin) at 1 to 10 uM; details: dose 1-10 µM
[22] = target: Histone-lysine N-methyltransferase 2C (Homo sapiens) (UniProt Q8NEZ4); assay: Inhibition of MLL3 (unknown origin) at 1 to 10 uM; details: dose 1-10 µM
[23] = target: Histone-lysine N-methyltransferase SUV39H1 (Homo sapiens) (UniProt O43463); assay: Inhibition of SUV39H1 (unknown origin) at 1 to 10 uM; details: dose 1-10 µM
[24] = target: Histone-lysine N-methyltransferase KMT5B (Homo sapiens) (UniProt Q4FZB7); assay: Inhibition of SUV420H1 (unknown origin) at 1 to 10 uM; details: dose 1-10 µM
[25] = target: Histone-lysine N-methyltransferase 2A (Homo sapiens) (UniProt Q03164); assay: Inhibition of MLL1 (unknown origin) at 1 to 10 uM; details: dose 1-10 µM
[26] = target: Histone-lysine N-methyltransferase, H3 lysine-36 specific (Homo sapiens) (UniProt Q96L73); assay: Inhibition of NSD1 (unknown origin) at 1 to 10 uM; details: dose 1-10 µM
[27] = target: Histone-lysine N-methyltransferase, H3 lysine-79 specific (Homo sapiens) (UniProt Q8TEK3); assay: Inhibition of DOT1L (unknown origin) at 1 to 10 uM; details: dose 1-10 µM
[28] = target: Histone-lysine N-methyltransferase SUV39H2 (Homo sapiens) (UniProt Q9H5I1); assay: Inhibition of SUV39H2 (unknown origin) at 1 to 10 uM; details: dose 1-10 µM
Spermatocyte [29] = assay: Induction of meiotic defect in wild type mouse spermatocyte assessed as effect on paring of chromosomal homolog by SYCP1/SYCP3 staining based immunofluorescence assay; format: functional, cell-based
[30] = target: DNMT3B-DNMT3L complex (Homo sapiens) (UniProt Q9UBC3+Q9UJW3); assay: Inhibition of DNMT3B/DNMT3L (unknown origin) at 1 to 10 uM; format: protein-complex assay; details: dose 1-10 µM
[31] = target: RNA 5'-monophosphate methyltransferase (Homo sapiens) (UniProt Q7Z5W3); assay: Inhibition of BCDIN3D (unknown origin) at 1 to 10 uM; details: dose 1-10 µM
[32] = target: Histone-lysine N-methyltransferase PRDM9 (Homo sapiens) (UniProt Q9NQV7); assay: Inhibition of PRDM9 (unknown origin) at 1 to 10 uM; details: dose 1-10 µM
[33] = target: Protein arginine N-methyltransferase 3 (Homo sapiens) (UniProt O60678); assay: Inhibition of PRMT3 (unknown origin) at 1 to 10 uM; details: dose 1-10 µM
HEK-293T [34] = assay: Cytotoxicity against HEK293T cells at 3 uM measured after 4 days by IncuCyte zoom live-cell imaging analysis; format: toxicity, cell-based; details: human, 96 h, time 4 day
HEK-293T [35] = assay: Cytotoxicity against HEK293T cells at 3 uM measured after 24 hrs by IncuCyte zoom live-cell imaging analysis; format: toxicity, cell-based; details: human; procedure, shortened: as §1
[36] = target: Histone-lysine N-methyltransferase SETD2 (Homo sapiens) (UniProt Q9BYW2); assay: Inhibition of SETD2 (unknown origin) at 1 to 10 uM; details: dose 1-10 µM
[37] = target: Protein arginine N-methyltransferase 6 (Homo sapiens) (UniProt Q96LA8); assay: Inhibition of PRMT6 (unknown origin) at 1 to 10 uM; details: dose 1-10 µM
HCC1143 = assay: Cytotoxicity against human HCC1143 cells at upto 30 uM measured for 3 to 6 days by celltiter glo assay; format: functional, cell-based; details: time 3-6 day
[38] = target: Histone-lysine N-methyltransferase PRDM7 (Homo sapiens) (UniProt Q9NQW5); assay: Inhibition of PRDM7 (unknown origin) using biotin-tagged Histone H3 (1 to 25) and 3H-SAM as substrate incubated for 90 mins by topcount plate reader analysis
[39] = target: Histone-lysine N-methyltransferase SETDB1 (Homo sapiens) (UniProt Q15047); assay: Inhibition of SETDB1 (unknown origin) at 1 to 10 uM; details: dose 1-10 µM
[40] = target: Histone-lysine N-methyltransferase KMT5C (Homo sapiens) (UniProt Q86Y97); assay: Inhibition of SUV420H2 (unknown origin) at 1 to 10 uM; details: dose 1-10 µM
Histone-lysine N-methyltransferase KMT5C (Homo sapiens), sequence (Q86Y97 whole entry, looked up): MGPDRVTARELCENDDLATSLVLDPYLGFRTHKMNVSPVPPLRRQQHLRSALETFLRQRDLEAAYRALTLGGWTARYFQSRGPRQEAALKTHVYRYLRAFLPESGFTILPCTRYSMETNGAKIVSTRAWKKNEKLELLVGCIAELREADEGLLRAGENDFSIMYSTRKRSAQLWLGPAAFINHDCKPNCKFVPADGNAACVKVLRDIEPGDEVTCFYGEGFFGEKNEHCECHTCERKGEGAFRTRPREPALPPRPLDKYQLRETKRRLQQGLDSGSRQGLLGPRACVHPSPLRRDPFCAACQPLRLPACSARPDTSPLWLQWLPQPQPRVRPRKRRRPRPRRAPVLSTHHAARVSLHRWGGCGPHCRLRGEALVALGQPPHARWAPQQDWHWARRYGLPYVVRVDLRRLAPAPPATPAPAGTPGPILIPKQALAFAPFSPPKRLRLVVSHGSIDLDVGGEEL

Histone-lysine N-methyltransferase PRDM9 (Homo sapiens), sequence (Q9NQV7 whole entry): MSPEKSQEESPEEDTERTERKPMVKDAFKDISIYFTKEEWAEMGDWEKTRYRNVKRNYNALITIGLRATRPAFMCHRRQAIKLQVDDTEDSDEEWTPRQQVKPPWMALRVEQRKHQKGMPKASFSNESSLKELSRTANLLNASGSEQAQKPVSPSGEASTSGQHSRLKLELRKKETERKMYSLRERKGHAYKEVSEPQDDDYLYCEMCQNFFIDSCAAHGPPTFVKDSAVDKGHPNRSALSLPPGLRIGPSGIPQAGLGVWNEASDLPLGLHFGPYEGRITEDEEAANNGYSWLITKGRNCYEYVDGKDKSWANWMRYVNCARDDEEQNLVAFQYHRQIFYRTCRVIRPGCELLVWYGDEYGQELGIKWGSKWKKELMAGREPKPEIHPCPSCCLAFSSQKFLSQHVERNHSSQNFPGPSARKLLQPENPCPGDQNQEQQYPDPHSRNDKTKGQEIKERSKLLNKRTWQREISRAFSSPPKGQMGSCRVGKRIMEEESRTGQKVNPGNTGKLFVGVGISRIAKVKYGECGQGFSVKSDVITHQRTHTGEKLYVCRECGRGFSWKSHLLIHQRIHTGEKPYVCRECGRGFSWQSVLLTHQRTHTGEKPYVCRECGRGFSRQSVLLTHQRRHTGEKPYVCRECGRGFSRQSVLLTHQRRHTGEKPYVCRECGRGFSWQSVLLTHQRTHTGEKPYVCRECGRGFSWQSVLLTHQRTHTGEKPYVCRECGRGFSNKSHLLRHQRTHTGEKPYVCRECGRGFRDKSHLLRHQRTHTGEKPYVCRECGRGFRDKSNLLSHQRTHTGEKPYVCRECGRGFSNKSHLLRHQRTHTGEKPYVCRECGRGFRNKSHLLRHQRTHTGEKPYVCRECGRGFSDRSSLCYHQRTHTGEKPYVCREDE
Histone-lysine N-methyltransferase NSD3 (Homo sapiens), sequence (Q9BZ95 whole entry): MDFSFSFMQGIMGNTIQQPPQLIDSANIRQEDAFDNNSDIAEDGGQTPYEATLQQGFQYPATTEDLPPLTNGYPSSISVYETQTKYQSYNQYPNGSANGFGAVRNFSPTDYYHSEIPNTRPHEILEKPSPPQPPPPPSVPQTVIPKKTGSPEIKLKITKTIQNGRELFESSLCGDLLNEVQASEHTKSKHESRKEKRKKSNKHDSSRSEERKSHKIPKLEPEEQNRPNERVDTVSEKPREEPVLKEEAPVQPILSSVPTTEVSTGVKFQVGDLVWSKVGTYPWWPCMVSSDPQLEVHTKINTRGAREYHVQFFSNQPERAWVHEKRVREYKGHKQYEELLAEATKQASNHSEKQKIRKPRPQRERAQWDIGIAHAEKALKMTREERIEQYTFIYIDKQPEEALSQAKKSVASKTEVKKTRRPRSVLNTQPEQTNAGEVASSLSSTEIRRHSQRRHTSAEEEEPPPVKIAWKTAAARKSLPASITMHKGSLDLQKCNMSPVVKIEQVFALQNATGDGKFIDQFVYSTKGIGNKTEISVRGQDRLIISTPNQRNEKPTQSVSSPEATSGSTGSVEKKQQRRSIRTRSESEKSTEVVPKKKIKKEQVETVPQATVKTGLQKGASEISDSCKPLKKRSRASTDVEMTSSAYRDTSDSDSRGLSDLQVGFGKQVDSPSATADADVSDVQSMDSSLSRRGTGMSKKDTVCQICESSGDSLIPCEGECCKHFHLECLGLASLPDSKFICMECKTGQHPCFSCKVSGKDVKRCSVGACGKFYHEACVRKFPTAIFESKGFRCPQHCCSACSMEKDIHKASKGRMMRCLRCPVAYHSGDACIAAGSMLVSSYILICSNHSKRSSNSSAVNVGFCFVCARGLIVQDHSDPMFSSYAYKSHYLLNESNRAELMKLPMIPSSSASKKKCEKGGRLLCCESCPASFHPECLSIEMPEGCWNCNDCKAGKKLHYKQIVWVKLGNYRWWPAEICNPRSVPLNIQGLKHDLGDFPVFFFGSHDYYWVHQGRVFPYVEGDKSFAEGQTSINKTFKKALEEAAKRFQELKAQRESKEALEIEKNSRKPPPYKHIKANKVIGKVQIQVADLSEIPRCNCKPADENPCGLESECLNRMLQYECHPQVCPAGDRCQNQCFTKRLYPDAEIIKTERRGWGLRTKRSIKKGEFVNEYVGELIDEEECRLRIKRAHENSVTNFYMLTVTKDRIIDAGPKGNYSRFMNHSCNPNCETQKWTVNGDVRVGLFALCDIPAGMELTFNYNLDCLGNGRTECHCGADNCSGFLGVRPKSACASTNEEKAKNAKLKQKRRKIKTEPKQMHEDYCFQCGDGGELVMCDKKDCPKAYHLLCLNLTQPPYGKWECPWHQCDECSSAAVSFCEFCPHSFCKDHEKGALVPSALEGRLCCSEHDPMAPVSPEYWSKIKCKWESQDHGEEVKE
Histone-lysine N-methyltransferase, H3 lysine-79 specific (Homo sapiens), sequence (Q8TEK3 whole entry, looked up): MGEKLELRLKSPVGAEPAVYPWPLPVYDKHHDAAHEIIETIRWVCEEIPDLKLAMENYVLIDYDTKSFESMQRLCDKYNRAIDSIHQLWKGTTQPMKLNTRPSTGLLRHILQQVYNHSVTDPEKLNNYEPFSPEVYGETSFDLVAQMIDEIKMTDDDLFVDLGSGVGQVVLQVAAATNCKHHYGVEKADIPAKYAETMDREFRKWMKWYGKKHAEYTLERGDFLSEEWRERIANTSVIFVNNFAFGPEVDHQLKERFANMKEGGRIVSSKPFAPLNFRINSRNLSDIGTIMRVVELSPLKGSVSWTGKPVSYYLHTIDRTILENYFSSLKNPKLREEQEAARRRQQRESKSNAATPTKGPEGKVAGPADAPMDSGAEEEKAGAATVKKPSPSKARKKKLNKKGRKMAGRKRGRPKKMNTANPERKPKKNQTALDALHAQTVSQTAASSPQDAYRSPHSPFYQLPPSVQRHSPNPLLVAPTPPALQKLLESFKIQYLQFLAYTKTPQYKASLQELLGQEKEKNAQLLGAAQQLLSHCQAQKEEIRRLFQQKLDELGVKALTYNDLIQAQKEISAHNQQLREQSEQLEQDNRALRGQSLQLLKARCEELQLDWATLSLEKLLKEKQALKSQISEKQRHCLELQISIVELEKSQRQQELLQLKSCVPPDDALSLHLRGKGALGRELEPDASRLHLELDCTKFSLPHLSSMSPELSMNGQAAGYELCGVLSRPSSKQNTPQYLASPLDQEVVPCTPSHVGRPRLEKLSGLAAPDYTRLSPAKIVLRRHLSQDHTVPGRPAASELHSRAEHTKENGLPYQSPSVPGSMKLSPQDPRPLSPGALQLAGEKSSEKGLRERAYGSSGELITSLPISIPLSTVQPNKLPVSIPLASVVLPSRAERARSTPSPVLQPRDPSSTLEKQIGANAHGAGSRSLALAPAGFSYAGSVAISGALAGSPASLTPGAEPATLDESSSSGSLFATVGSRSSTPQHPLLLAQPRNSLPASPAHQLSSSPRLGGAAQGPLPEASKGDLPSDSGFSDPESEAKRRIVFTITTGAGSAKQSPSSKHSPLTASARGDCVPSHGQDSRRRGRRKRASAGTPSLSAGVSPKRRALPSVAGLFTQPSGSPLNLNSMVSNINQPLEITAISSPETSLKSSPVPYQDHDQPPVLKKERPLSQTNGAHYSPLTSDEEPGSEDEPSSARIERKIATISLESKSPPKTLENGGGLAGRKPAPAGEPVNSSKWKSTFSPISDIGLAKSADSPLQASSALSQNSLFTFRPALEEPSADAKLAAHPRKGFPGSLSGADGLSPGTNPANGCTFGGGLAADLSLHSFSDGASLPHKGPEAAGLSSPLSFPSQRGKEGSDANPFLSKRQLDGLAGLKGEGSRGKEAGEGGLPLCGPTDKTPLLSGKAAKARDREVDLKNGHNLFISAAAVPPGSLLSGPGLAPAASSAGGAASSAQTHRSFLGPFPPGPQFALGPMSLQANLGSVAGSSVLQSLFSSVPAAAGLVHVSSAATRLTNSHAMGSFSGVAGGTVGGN
Protein arginine N-methyltransferase 5 (Homo sapiens), sequence (O14744 whole entry): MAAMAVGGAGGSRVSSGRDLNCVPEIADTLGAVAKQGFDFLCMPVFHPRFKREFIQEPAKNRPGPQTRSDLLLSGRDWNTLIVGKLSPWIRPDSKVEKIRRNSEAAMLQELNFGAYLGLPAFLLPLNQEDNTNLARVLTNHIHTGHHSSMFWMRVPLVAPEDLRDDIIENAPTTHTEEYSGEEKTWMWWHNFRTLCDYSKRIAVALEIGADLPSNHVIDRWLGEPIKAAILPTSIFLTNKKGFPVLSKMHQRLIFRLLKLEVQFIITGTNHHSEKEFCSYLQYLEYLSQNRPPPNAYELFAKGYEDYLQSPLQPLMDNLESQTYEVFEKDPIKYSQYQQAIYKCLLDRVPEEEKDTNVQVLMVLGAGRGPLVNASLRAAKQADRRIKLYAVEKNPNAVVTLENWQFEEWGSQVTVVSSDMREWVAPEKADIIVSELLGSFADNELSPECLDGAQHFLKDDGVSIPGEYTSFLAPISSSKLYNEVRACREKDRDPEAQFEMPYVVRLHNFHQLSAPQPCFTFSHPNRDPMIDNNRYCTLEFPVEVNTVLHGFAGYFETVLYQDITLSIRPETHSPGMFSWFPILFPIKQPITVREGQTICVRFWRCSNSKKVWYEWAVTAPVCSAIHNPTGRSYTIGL

`COc1cc(OC)cc(-c2noc(N3CCN(C)C4(CCN(c5ccccc5)CC4)C3)n2)c1` was tested, and the inhibition [1] was “inactive”, the inhibition [2] was “inactive” and the Activity (HCC1806) was “inactive”. The inhibition [3] was “inactive”, the inhibition [4] was “inactive” and the inhibition (Homo sapiens) was “inactive”. The inhibition [5] was “inactive”, the inhibition [6] was “inactive” and the inhibition [7] was “inactive”. For the same molecule, the inhibition [8] was “inactive”, the inhibition [9] was “inactive” and the inhibition [10] was “inactive”. The inhibition [11] was “inactive”, the Activity (MDA-MB-436) was “inactive” and the inhibition [12] was “inactive”. For the same molecule, the Activity (SK-MM-2) was “inactive”, the inhibition [13] was “inactive” and the Activity (HEK-293T [14]) was “Toxic”. The Activity (HEK-293T [15]) was “Toxic”, the inhibition [16] was “inactive” and the inhibition [17] was “inactive”. For the same molecule, the inhibition [18] was “inactive”, the Activity (CAL-85-1) was “inactive” and the Activity (Spermatocyte [19]) was “inactive”. For the same molecule, the Activity (RPMI-8226) was “inactive”, the inhibition [20] was “inactive” and the inhibition [21] was “inactive”. For the same molecule, the inhibition [22] was “inactive”, the inhibition [23] was “inactive” and the inhibition [24] was “inactive”. The inhibition [25] was “inactive”, the inhibition [26] was “inactive” and the inhibition [27] was “inactive”. The inhibition [28] was “inactive”, the Activity (Spermatocyte [29]) was “inactive” and the inhibition [30] was “inactive”. The inhibition [31] was “inactive”, the inhibition [32] was “inactive” and the inhibition [33] was “inactive”. The Activity (HEK-293T [34]) was “Non-Toxic”, the Activity (HEK-293T [35]) was “Non-Toxic” and the inhibition [36] was “inactive”. For the same molecule, the inhibition [37] was “inactive”, the Activity (HCC1143) was “inactive” and the inhibition [38] was “inactive”. For the same molecule, the inhibition [39] was “inactive” and the inhibition [40] was “inactive”.
